Screens deposited in PubChem BioAssay by Columbia University Molecular Screening Center.
INS promoter act: TRM-6 insulin promoter activation. 130,000 tested, 0.81% active. AID 1296. TRM-6 cells (human fetal islet line), insulin promoter eGFP reporter, imaging; plate-scaled: unstimulated 0, stimulated control 100. activation, % at 2 µM;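 active = activation at 2 µM above a set limit, confirmed on inspection of the cell images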;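 note: share of cells whose green reporter signal exceeds an intensity cutoff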
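Assay system: TRM-6 insulin promoter–eGFP reporter cells / Input: 1,000 cells per well / Medium: Low-glucose (5.5 mM) medium with tamoxifen / Also added: tamoxifen inducer, 0.75 µM, in seeding medium / Timing: overnight tamoxifen, then two-day compound incubation at 37 °C / Signal: automated fluorescence imaging of paraformaldehyde-fixed, Hoechst-counterstained cells, green channel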
A number is an active result; . = inactive. This excerpt belongs to a sample that is enriched for hits.

SMILES	INS promoter act
O=Cc1cn(CC(=O)N2CCOCC2)c2ccccc12	411.1
O=S(=O)(NCc1ccco1)N1CCOCC1	493.8
COc1ccc(N(C(=O)Cn2nnc3ccccc32)C(C(=O)NC(C)(C)C)c2ccc(OC)c(O)c2)cc1 (centres undefined)	.
COc1cc(OC)c(-c2cc(C(=O)O)ccc2OC)c(OC)c1	.
CC(NC(=S)Nc1ccc(S(=O)(=O)N2CCOCC2)cc1)C1CC2CCC1C2 (centres undefined)	.
Cc1nnc(SCC(=O)NC(C)(C)C)n1C1CCCCC1	.
COc1ccc(/C=C2\CC/C(=C\c3ccc(OC)c(OC)c3)C2=O)cc1OC	.
COCC(=O)N(c1ccc(C(C)C)cc1)C1C=CS(=O)(=O)C1 (centres undefined)	422
N#CCCn1cc(/C=C2\NC(=S)N(c3ccccc3)C2=O)c(-c2ccc(-c3ccccc3)cc2)n1	.
O=C(COc1ccc(Cl)cc1Cl)NNC(=S)NCc1ccco1	.
O=C(CSc1nc2ccccc2c(=O)n1Cc1ccc(Cl)cc1)NCc1cccs1	.
CN(C(=O)c1ccccc1OC1CCN(S(C)(=O)=O)CC1)C1CCOC1 (centres undefined)	.
Cc1cc(NC(=O)c2cnn3c(C(F)F)cc(C4CC4)nc23)no1	.
OC(COCc1ccco1)CN1CCN(C(c2ccccc2)c2ccccc2)CC1 (centres undefined)	129
O=c1c2oc3ccccc3c2[nH]c(=S)n1-c1ccc(F)cc1	.
CCc1nc2ccccc2c2nc3ccccc3n12	.
COc1ccc(/C=C2\CC/C(=C\c3ccc(OC)cc3OC)C2=O)c(OC)c1	527
COc1ccc(NS(=O)(=O)c2cc(N/C(=N\S(=O)(=O)c3ccccc3)c3ccc(F)cc3)ccc2Cl)cc1	76.0
Cc1cccc(C(=O)NC2CCN(S(=O)(=O)c3ccccc3)CC2)c1	.
O=c1c2c(-c3ccc([N+](=O)[O-])cc3)csc2nc2n1CCC2	481
O=Cc1ccc(-c2cc(Cl)ccc2Cl)[nH]1	.
CNC(=O)c1sc(-c2ccccn2)nc1C	.
Cc1sc2ncn(Cc3ccccc3F)c(=O)c2c1C	.
Cc1noc(NS(=O)(=O)c2ccc(NC(=O)Nc3ccc(Cl)c(Cl)c3)cc2)c1C	.
CC(=O)N(c1ccc2oc(=O)sc2c1)S(=O)(=O)c1cccs1	.
SMILES	INS promoter act
COCCNC(=O)Cn1c(=O)n(CCCCCC(=O)NCc2ccc3c(c2)OCO3)c(=O)c2sccc21	.
CCCSc1nnc(CN2CCOCC2)n1C	419
CN1C=CC2=C(C#N)C(N)C(C#N)(C#N)[C@H](c3ccccc3)[C@H]2C1 (some centres undefined)	300.0
O=C(Nc1ccc(Br)c(Cl)c1)C1CC1	.
Cc1cc(C(F)F)nn1CC(=O)Nc1cc([N+](=O)[O-])ccc1F	.
O=c1c(/C=C(\O)c2ccc(F)cc2)nc2ccccc2n1-c1ccccc1	128
O=C(Cc1cccs1)Nc1ccc(S(=O)(=O)N2CCCCC2)cc1	.
Clc1cc(Br)ccc1OCCCNCc1ccccc1	.
C=CCNC(=S)N1CCC(C(=O)c2ccc(OC)cc2)CC1	.
CC(C(=O)Nc1cccc(Br)c1)c1ccc([N+](=O)[O-])cc1 (centres undefined)	.
Cc1ccc(C(=O)OCn2ncc(Cl)c(Cl)c2=O)cc1	194
CC1CCN(C(=O)C2CCN(CC(C)c3ccccc3)CC2)CC1 (centres undefined)	.
O=C(NC1CCN(C(=O)Nc2ccccc2Cl)CC1)c1ccccc1	.
COc1ccc(Nc2nc(C)cc(=O)[nH]2)cc1	.
CC(C)(C)C(=O)Nc1cccc2[nH]ncc12	.
CC(=O)c1c(C)[nH]c(C(=O)NCc2cccc(Cl)c2)c1C	.
CCC1CCCCN1CCCNC(=O)c1ccc2c(=O)n(Cc3ccc(OC)cc3)c(=O)[nH]c2c1 (centres undefined)	.
CC(=O)Nc1cccc(C(=O)NC(C)c2ccc(S(N)(=O)=O)cc2)c1 (centres undefined)	.
CC(C)(C)c1csc(NC(=O)Cn2c(=O)oc3ccccc32)n1	429
COC(=O)CN1C(=S)N(Cc2ccccc2)C(=O)C1CC(=O)Nc1ccc(OC)cc1 (centres undefined)	.
CC(=O)c1ccc(N2CCN(C(=O)CCCn3c(=S)[nH]c4cc5c(cc4c3=O)OCO5)CC2)cc1	136.4
Cc1ccc(C)c(S(=O)(=O)NCC(=O)Nc2sc3c(c2C(N)=O)CCC(C)C3)c1 (centres undefined)	.
CC(=O)NC(Cc1ccc(C)cc1)C(=O)NC1CCN(c2ncccc2[N+](=O)[O-])CC1 (centres undefined)	.
S=c1[nH]nc(-c2ccc3ccccc3n2)n1Cc1ccccc1	.
CC(=O)N(c1ccc(C(C)C)cc1)C1C=CS(=O)(=O)C1 (centres undefined)	.
SMILES	INS promoter act
OC(COc1cccc(OCC(O)CN2CCOCC2)c1)CN1CCOCC1 (centres undefined)	.
CN(C)c1ccc(/C=C/C=N/Nc2nc(N3CCOCC3)nc(N3CCOCC3)n2)cc1	.
O=C(CCCOc1ccccc1)Nc1cccc([N+](=O)[O-])c1	.
CCN(CCCn1c(=S)[nH]c2ccc(N3CCOCC3)cc2c1=O)c1ccccc1	.
CC(=O)Nc1ccc(S(=O)(=O)Nc2ccc3c(c2)C(=O)OC3)cc1	.
CNC(=O)[C@@H]1C[C@H]1[C@@H](NC(=O)OCc1ccccc1)c1ccccc1	255
Cc1c2ccccc2nc2c(F)c(NC(C)C)c(F)c(F)c12	233
COc1ccc(Cl)cc1NC(=S)N(CCN1CCOCC1)C1CCN(C(C)=O)CC1	.
FC(F)(F)c1cc(-c2ccco2)nc2ncnn12	.
CCN(CC)c1ccc(N2C(=O)/C(=C/c3cccnc3)SC2=S)cc1	.
COc1ccc(N2CCN(Cc3nc4ccccc4c(=O)[nH]3)CC2)cc1	578.6
Cc1ccc(C(=O)COC(=O)CNC(=O)C(c2ccccc2)c2ccccc2)cc1[N+](=O)[O-]	.
CNc1c([N+](=O)[O-])cnn1-c1ccccn1	.
O=C(NNC(=O)c1ccc(F)cc1F)c1ccc2c(c1)OCO2	.
Cc1c(C(=O)O)sc2nc3n(c(=O)c12)CCC3	.
O=C1C2C3C=CC(CC3)C2C(=O)N1c1ccc2c(c1)OCO2 (centres undefined)	.
COc1cccc2c1C(=O)c1c(O)c3c(c(O)c1C2=O)C[C@@](O)(C(C)=O)C[C@@H]3O[C@H]1C[C@H](N)[C@H](O)[C@H](C)O1	354
N#CCCn1ncn(-c2ccccc2)c1=S	173.3
Cc1ccsc1/C=C1\SC(N2CC(C)OC(C)C2)=NC1=O (centres undefined)	.
O=C(O)c1ccc(C(=O)Nc2cccc(NC(=O)C3CCCO3)c2)cc1 (centres undefined)	.
O=C(Nc1ccc([N+](=O)[O-])cn1)C1CC2CCC1C2 (centres undefined)	.
Cc1cccc(NC(=O)C2C3CCC4C(CCC32)C4(Cl)Cl)c1 (centres undefined)	.
COc1cc(OC)c(NC(=O)CCNS(=O)(=O)c2ccc3c(c2)oc(=O)n3C)cc1Cl	.
Cc1ccc(S(=O)(=O)NCC(c2cccnc2)N(C)C)cc1 (centres undefined)	.
O=C(c1cncc(Br)c1)N1CCc2ccccc2C1	.
COc1cc2c3nnc(-c4ccccc4)c-3cn(Cc3ccccc3F)c2cc1OC	525
